Screens (PubChem)
MsrA inh: inhibitors of bovine MsrA. purified bovine MsrA, absorbance read-out. inhibition, % at 15.5 µM. hit rate 0.75% among 360,000; in the data active means inhibition above about 4.5%;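 further: 0% = vehicle wells with enzyme and 100% = reference inhibitor wells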
Tb MetRS inh: Trypanosoma brucei MetRS inhibition. AID 624268. inhibition, % at 11.9 µM. purified T. brucei MetRS, ATP depletion, Kinase-Glo luminescence. hit rate 0.4% among 360,000;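 active means inhibition above a per-plate cutoff of the control wells' mean inhibition plus 3 SD, cut at about 5.5% in these data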;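 further: 0% = DMSO wells median and 100% = median of wells with control inhibitor compound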
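System: purified T. brucei MetRS enzyme / Detection: Kinase-Glo luciferase luminescence reporting remaining unconsumed ATP / Medium: HEPES buffer with MgCl2, KCl, DTT, spermine, BSA, pyrophosphatase / Replication: singlicate, one well per compound / Evaluation: percent inhibition relative to median high and low control wells / Schedule: 2 h aminoacylation at 25 °C after 15 min preincubation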
AI-2 QS mod: modulators of Vibrio harveyi AI-2 quorum sensing system; Vibrio harveyi JMH597 AI-2 luminescence/OD600 ratio, 9 h; active compounds read low; strain lacks LuxN and CqsS sensors; 0 = neutral-control median; activity change, % at 7.5 µM; hit rate 0.4% among 300,000; in the data active means activity change below about -75%, passing the limit was not always enough;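 further: luminescence divided by OD600 gain over 9 h not by final OD600 alone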
AHR activator: human AHR activation; activation, % at 5 µM; hit rate 2.5% among 320,000; P35869; AHR-responsive luciferase reporter cells, luminescence; in the data active means activation above about 47%;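 further: 0% = vehicle wells and 100% = reference agonist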
Target sequence (P35869 whole entry, looked up): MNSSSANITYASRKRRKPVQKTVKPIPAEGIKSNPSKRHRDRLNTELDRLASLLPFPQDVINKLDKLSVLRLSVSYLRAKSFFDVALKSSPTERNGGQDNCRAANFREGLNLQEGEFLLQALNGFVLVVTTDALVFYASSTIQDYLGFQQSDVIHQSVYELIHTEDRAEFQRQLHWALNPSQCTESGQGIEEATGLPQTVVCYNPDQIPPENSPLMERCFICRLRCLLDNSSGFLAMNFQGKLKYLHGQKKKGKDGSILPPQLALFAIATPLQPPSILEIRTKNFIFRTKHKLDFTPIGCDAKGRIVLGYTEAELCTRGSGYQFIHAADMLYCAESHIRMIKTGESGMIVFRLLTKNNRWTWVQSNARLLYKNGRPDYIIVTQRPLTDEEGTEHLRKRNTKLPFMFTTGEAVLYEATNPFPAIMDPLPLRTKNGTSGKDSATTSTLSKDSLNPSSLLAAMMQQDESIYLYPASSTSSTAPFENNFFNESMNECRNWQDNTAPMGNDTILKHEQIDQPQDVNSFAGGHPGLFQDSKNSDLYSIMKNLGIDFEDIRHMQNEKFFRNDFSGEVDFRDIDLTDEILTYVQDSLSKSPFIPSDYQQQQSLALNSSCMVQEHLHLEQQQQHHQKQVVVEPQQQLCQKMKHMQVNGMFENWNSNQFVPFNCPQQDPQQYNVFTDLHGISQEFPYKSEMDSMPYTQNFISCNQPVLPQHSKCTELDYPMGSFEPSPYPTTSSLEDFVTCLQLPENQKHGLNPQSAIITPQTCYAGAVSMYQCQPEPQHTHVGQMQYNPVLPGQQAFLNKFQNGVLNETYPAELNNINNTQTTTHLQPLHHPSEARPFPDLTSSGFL
HTR2A ag: activates the mouse 5-HT2A serotonin receptor. P35363. CHO-K1 mHTR2A beta-arrestin complementation, luminescence; percent of 30 µM serotonin response. activation, % at 7.6 µM. hit rate 0.66% among 360,000. AID 624169;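 active means activation above a run cutoff, the mean activation of all tested compounds plus 3 SD, cut at about 14% in these data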;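 further: 0% = plate median of compound wells and 100% = 30 µM serotonin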
bovine MsrA act: activators of bovine methionine sulfoxide reductase A; purified bovine MsrA, absorbance read-out; activation, % at 10.6 µM; hit rate 0.3% among 360,000; in the data active means activation above about 7.5%;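 further: 0% = vehicle and 100% = reference activator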
TbMetRS confirm: confirmation of Trypanosoma brucei MetRS inhibitors. AID 624412. hit rate 93% among 1,400. shares compounds with Tb MetRS inh. inhibition, % at 11.9 µM. T. brucei MetRS enzyme, luminescence (ATP depletion); in the data active means inhibition above about 7%
Jurkat tox: kills Jurkat cells in T. brucei MetRS counterscreen; shares compounds with Tb MetRS inh; Jurkat cells viability, ATP luminescence; inhibition, % at 8.3 µM; hit rate 12% among 1,400; in the data active means inhibition above about 15%;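 further: 0% = vehicle and 100% = reference inhibitor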
TbMetRS FP orth: orthogonal test for Trypanosoma brucei MetRS inhibitors; purified T. brucei MetRS, fluorescence polarization; shares compounds with Tb MetRS inh; inhibition, % at 11.9 µM; AID 651607; hit rate 44% among 1,400; in the data active means inhibition above about 17%;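 further: 0% = vehicle wells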
Starred values were filed as active, the others as inactive. An excerpt weighted towards active compounds, which were near 4.4% of everything screened.

How did Cn1cnc2cc(NCc3ccc(Cl)cc3)ccc21 do in these assays?
MsrA inh: 0; Tb MetRS inh: 7.2*; AI-2 QS mod: -50; AHR activator: 56*; HTR2A ag: -6; bovine MsrA act: 5; TbMetRS confirm: 16*; Jurkat tox: 1; TbMetRS FP orth: 1

How did Cc1c(COC(=O)NC(C)C)c(COC(=O)NC(C)C)c2n1CS(=O)(=O)C2 do in these assays?
MsrA inh: 0

What do the screens show for `O=C(NCC(O)COc1ccc([N+](=O)[O-])cc1)Nc1ccccc1` (centres undefined)?
MsrA inh: 0; Tb MetRS inh: 42*; AI-2 QS mod: 23; AHR activator: 0; HTR2A ag: -4; bovine MsrA act: -3; TbMetRS confirm: 62*; Jurkat tox: 2; TbMetRS FP orth: 41*

How did Cc1cccc(CN2CCc3c([nH]c4ccccc34)C2)c1 do in these assays?
MsrA inh: 0; Tb MetRS inh: 5.8*; AI-2 QS mod: 8; AHR activator: 8; HTR2A ag: -5; bovine MsrA act: -4; TbMetRS confirm: 15*; Jurkat tox: 13; TbMetRS FP orth: 7

What do the screens show for `COc1ccc(OC)c(-n2c(SC)nnc2-c2c[nH]c3ccccc23)c1`?
MsrA inh: 0; Tb MetRS inh: 9.7*; AI-2 QS mod: 19; AHR activator: 28; HTR2A ag: -8; bovine MsrA act: -2; TbMetRS confirm: 25*; Jurkat tox: 2; TbMetRS FP orth: 11

Results for Cc1ccc(C(=O)NNC(=S)NC(=O)c2ccco2)cc1 ?
MsrA inh: 2; Tb MetRS inh: 0; AI-2 QS mod: inconclusive; AHR activator: 5; HTR2A ag: -4; bovine MsrA act: 0

How did CC(C)c1ccc(S(=O)(=O)N2CCC(C(=O)NCc3ccco3)CC2)cc1 do in these assays?
MsrA inh: 1; Tb MetRS inh: -1; HTR2A ag: 8; bovine MsrA act: -6

How did O=C(NC(Cc1ccccc1)c1nc2ccccc2[nH]1)c1ccc(Cl)c([N+](=O)[O-])c1 (centres undefined) do in these assays?
MsrA inh: 1; Tb MetRS inh: 20*; AI-2 QS mod: 0; AHR activator: 12; HTR2A ag: -6; bovine MsrA act: 3; TbMetRS confirm: 26*; Jurkat tox: 11; TbMetRS FP orth: 12

What do the screens show for `O=C(CSc1ccc(-c2nc3ccccc3[nH]2)cn1)Nc1ccc(S(=O)(=O)NC2CC2)cc1`?
MsrA inh: 3; Tb MetRS inh: 64*; AI-2 QS mod: 30; AHR activator: 6; HTR2A ag: -3; bovine MsrA act: -3; TbMetRS confirm: 69*; Jurkat tox: 9; TbMetRS FP orth: 75*

How did O=C(Nc1cccc(Cl)c1)c1csc(COCCO)n1 do in these assays?
MsrA inh: 0; Tb MetRS inh: 0; HTR2A ag: 5; bovine MsrA act: -6

How did N#CCSc1ccccc1NC(=O)CN1C(=O)C2CC=CCC2C1=O (centres undefined) do in these assays?
MsrA inh: 0; Tb MetRS inh: 0; HTR2A ag: 6; bovine MsrA act: -6

Results for NC(N)=N/N=C/c1ccccc1OC(F)F ?
MsrA inh: 0; Tb MetRS inh: 0; AI-2 QS mod: 8; AHR activator: 26; HTR2A ag: 2; bovine MsrA act: -2

What do the screens show for `COc1ccc(C(=O)OCC(=O)Nc2ccc3c(c2)OCO3)cc1S(=O)(=O)N1CCOCC1`?
MsrA inh: 0; Tb MetRS inh: 0; HTR2A ag: 1; bovine MsrA act: -1

Results for NS(=O)(=O)c1ccc(CCNC(=O)CCCCCn2c(=S)[nH]c3ccc(Br)cc3c2=O)cc1 ?
MsrA inh: 0; Tb MetRS inh: 17*; AI-2 QS mod: 14; AHR activator: 0; HTR2A ag: -5; bovine MsrA act: -7; TbMetRS confirm: 22*; Jurkat tox: 0; TbMetRS FP orth: 14

How did NS(=O)(=O)c1cccc(NC(=O)COC(=O)Cn2cnc3ccccc32)c1 do in these assays?
MsrA inh: 0; Tb MetRS inh: 0; AI-2 QS mod: 12; AHR activator: 0; HTR2A ag: 0; bovine MsrA act: 2

How did O=C(NCc1n[nH]c(=S)n1Cc1ccccc1)c1ccc(Cl)cc1Cl do in these assays?
MsrA inh: 2; Tb MetRS inh: 5.8*; AI-2 QS mod: 13; AHR activator: 5; HTR2A ag: -1; bovine MsrA act: 0; TbMetRS confirm: 13*; Jurkat tox: 1; TbMetRS FP orth: 5

How did C=CCN(CC=C)C(=S)NC(=O)/C=C/c1ccc(C)cc1 do in these assays?
MsrA inh: -2; Tb MetRS inh: 1; AI-2 QS mod: 0; AHR activator: 13; HTR2A ag: -1; bovine MsrA act: -1

How did O=C(C(=O)N1CCN(c2cccc(Cl)c2)CC1)c1c[nH]c2ccccc12 do in these assays?
MsrA inh: 0; Tb MetRS inh: 9.4*; AI-2 QS mod: 37; AHR activator: 16; HTR2A ag: -1; bovine MsrA act: 0; TbMetRS confirm: 12*; Jurkat tox: 0; TbMetRS FP orth: 7

How did COc1ccc2[nH]c(=O)c(CN(C(C)=O)C3CCCCC3)cc2c1 do in these assays?
MsrA inh: 0; Tb MetRS inh: 9.6*; AI-2 QS mod: 8; AHR activator: 4; HTR2A ag: 0; bovine MsrA act: -13; TbMetRS confirm: 15*; Jurkat tox: 3; TbMetRS FP orth: 11

What do the screens show for `COc1ccc(OC)c(-n2c(SCC(N)=O)nnc2-c2c[nH]c3ccccc23)c1`?
MsrA inh: -1; Tb MetRS inh: 9.7*; AI-2 QS mod: 10; AHR activator: 10; HTR2A ag: -1; bovine MsrA act: -5; TbMetRS confirm: 20*; Jurkat tox: 6; TbMetRS FP orth: 10

How did O=C(NN(Cc1ccccc1)Cc1ccccc1)c1ccccc1 do in these assays?
MsrA inh: 1; Tb MetRS inh: 0; HTR2A ag: -5; bovine MsrA act: -1

Results for Nc1cc(=O)[nH]c(SCC(=O)Nc2cc(Cl)cc(Cl)c2)n1 ?
MsrA inh: -1; Tb MetRS inh: 29*; AI-2 QS mod: 20; AHR activator: 2; HTR2A ag: 2; bovine MsrA act: -8; TbMetRS confirm: 49*; Jurkat tox: 1; TbMetRS FP orth: 28*

Results for Cn1ncc(Cl)c1C(=O)Nc1ccncc1 ?
MsrA inh: 0; Tb MetRS inh: -2; AI-2 QS mod: 40; AHR activator: -1; HTR2A ag: -2; bovine MsrA act: -4
